Experimental data of several laboratories.
Compare with care: the assays were run in different laboratories.
Method: competition with immobilised ligand
RPS6KA4 C-terminal kinase domain: Ribosomal protein S6 kinase alpha-4, C-terminal kinase domain (RPS6KA4, Homo sapiens, UniProt O75676)
RPS6KA4 N-terminal kinase domain: Ribosomal protein S6 kinase alpha-4, N-terminal kinase domain (RPS6KA4, Homo sapiens, UniProt O75676)

COc1ncc2cc3ccccc3nc2c1C#N
remaining binding (RPS6KA4 C-terminal kinase domain; cell-free assay; 5 µM): 58%

Cc1noc([C@H]2C[C@@H](c3ccc(C(F)(F)F)cc3)CN(C(=O)N3CCS(=O)(=O)C3)C2)n1
remaining binding (RPS6KA4 N-terminal kinase domain; cell-free assay; 1 µM): 100%

C[C@@H](c1ccc(-n2cnc3c(N)ncnc32)cc1)N1CCc2nn(C)c(Cc3ccccc3)c2C1=O
remaining binding (RPS6KA4 N-terminal kinase domain; binding; 0.1 µM): 84%

O=C(NCC1CCOCC1)c1n[nH]cc1NC(=O)c1c(F)cccc1F
remaining binding (RPS6KA4 C-terminal kinase domain; binding; 1 µM): 29%

CSc1cccnc1N1CCN(Cc2nc3ccccc3[nH]2)CC1
remaining binding (RPS6KA4 N-terminal kinase domain; cell-free assay; 1 µM): 94%

Nc1ncc2c(n1)-c1c([nH]c3ccc(C#CC4CC4)cc13)CCCC2
remaining binding (RPS6KA4 C-terminal kinase domain; binding; 1 µM): 93%

C[C@H]1CCN(c2nccc(-c3cnn4ncccc34)n2)C1
remaining binding (RPS6KA4 C-terminal kinase domain; binding; 1 µM): 56%

O=C(NCCCN1CCOCC1)c1ccc(Nc2nccc(-c3cc4ccccc4s3)n2)cc1
remaining binding (RPS6KA4 C-terminal kinase domain; binding; 1 µM): 19%

Cc1cnn2ncc(-c3ccnc(N(C)C)n3)c2c1
remaining binding (RPS6KA4 C-terminal kinase domain; binding; 1 µM): 62%

CS(=O)(=O)NCC[C@H](NC(=O)c1cncc2c1cnn2-c1ccc(F)cc1)c1ccnc(S(C)(=O)=O)c1
remaining binding (RPS6KA4 N-terminal kinase domain; cell-free assay; 1 µM): 85%

c1cncc(-c2cccc(Nc3nccc(NC4CCCCC4)n3)c2)c1
remaining binding (RPS6KA4 C-terminal kinase domain; binding; 10 µM): 100%

O=C(NCCCN1CCOCC1)c1ccc(Nc2ncc(Cl)c(-c3ccc(Cl)s3)n2)cc1
remaining binding (RPS6KA4 N-terminal kinase domain; binding; 1 µM): 100%

CN(C)c1ncc(F)c(-c2cnn3ncccc23)n1
remaining binding (RPS6KA4 N-terminal kinase domain; binding; 1 µM): 89%

Cc1c(C(=O)O)cc(-c2ccc(C3CCNCC3)cc2)c2ccc(-c3ccc(C(F)(F)F)cc3)cc12
remaining binding (RPS6KA4 N-terminal kinase domain; binding; 1 µM): 88%

FC(F)(F)Oc1cccc(-c2cnc3ccc(-c4ccncc4)nn23)c1
remaining binding (RPS6KA4 C-terminal kinase domain; binding; 5 µM): 87%

c1cnn2ncc(-c3ccnc(N4CCC45COC5)n3)c2c1
remaining binding (RPS6KA4 C-terminal kinase domain; binding; 1 µM): 55%

O=C(N1CCS(=O)(=O)CC1)N1C[C@H](c2ccc(OC(F)(F)F)cc2)C[C@H](c2nc(C3CC3)no2)C1
remaining binding (RPS6KA4 N-terminal kinase domain; cell-free assay; 1 µM): 100%

CN(CCCC(F)(F)F)c1nccc(-c2cnn3ncccc23)n1
remaining binding (RPS6KA4 N-terminal kinase domain; binding; 1 µM): 100%

CO[C@@H](C)c1c(Nc2ccc([C@H](N(C)C(=O)C3CCS(=O)(=O)CC3)C(F)(F)F)cc2)cnc2cc(Cl)nn12
remaining binding (RPS6KA4 N-terminal kinase domain; cell-free assay; 1 µM): 86%

N[C@@H]1CCN(c2nccc(-c3cnn4ncccc34)n2)C1
remaining binding (RPS6KA4 C-terminal kinase domain; binding; 1 µM): 100%

COc1cnc(Nc2cccc(S(N)(=O)=O)c2)nc1N1CCN(c2ccccc2)C(=O)C1
remaining binding (RPS6KA4 N-terminal kinase domain; binding; 1 µM): 100%

O=C(NCCCC1CCCCC1)c1ccc(CNC(=O)c2cnn(-c3ccccc3)c2C(F)(F)F)cc1
remaining binding (RPS6KA4 C-terminal kinase domain; cell-free assay; 0.1 µM): 90%

O=C(Nc1c[nH]nc1C(=O)NC1CCNCC1)c1cc(F)cc(F)c1
remaining binding (RPS6KA4 C-terminal kinase domain; binding; 1 µM): 34%

O=C(c1ccc(Nc2ncc(Cl)c(-c3cc4ccccc4s3)n2)cc1)N1CCC(N2CCCC2)CC1
remaining binding (RPS6KA4 N-terminal kinase domain; binding; 1 µM): 100%

COc1ccnn2ncc(-c3ccnc(N(C)C)n3)c12
remaining binding (RPS6KA4 N-terminal kinase domain; binding; 1 µM): 97%

Cc1cnc(Nc2ccc(C(=O)N3CCC(N4CCCC4)CC3)cc2)nc1-c1cc2ccccc2s1
remaining binding (RPS6KA4 N-terminal kinase domain; binding; 1 µM): 100%

CCN1CCN(Cc2ccc(C(=O)Nc3ccc(C)c(Oc4ccc5c(c4)CC(=O)N5)c3)cc2C(F)(F)F)CC1
remaining binding (RPS6KA4 C-terminal kinase domain; binding; 1 µM): 100%

CNCc1ccccc1-c1csc([C@@H](C)Nc2nc(C)nc3cc(OC)c(OC)cc23)c1
remaining binding (RPS6KA4 N-terminal kinase domain; cell-free assay; 1 µM): 100%

CNC(=O)[C@@H]1CC[C@@H](n2c(-c3ccc4cnccc4c3)nc3ccc(C(=O)NCc4cccc(C(N)=O)c4)cc32)C1
remaining binding (RPS6KA4 N-terminal kinase domain; binding; 1 µM): 100%

O=C(c1ccc(Nc2nccc(-c3cc4ccccc4s3)n2)cc1)N1CCC(N2CCCC2)CC1
remaining binding (RPS6KA4 N-terminal kinase domain; binding; 1 µM): 100%

F[C@@H]1CCN(c2nccc(-c3cnn4ncccc34)n2)C1
remaining binding (RPS6KA4 N-terminal kinase domain; binding; 1 µM): 90%

COc1cnc(Nc2cccc(S(N)(=O)=O)c2)nc1N1CCN(c2ccccc2)CC1
remaining binding (RPS6KA4 C-terminal kinase domain; binding; 1 µM): 89%

O=C(c1ccc(Nc2ncc(Cl)c(-c3ccc(Cl)s3)n2)cc1)N1CCC(N2CCCC2)CC1
remaining binding (RPS6KA4 N-terminal kinase domain; binding; 1 µM): 100%

C=CC(=O)N1CCC(C(=O)NCC(=O)N2CCN(c3nc(-c4cnc(N)nc4C(F)F)nc(N4CCOCC4)n3)CC2)CC1
remaining binding (RPS6KA4 N-terminal kinase domain; binding; 1 µM): 82%
